This is an account of results in ChEMBL document CHEMBL1124671, “Carboxyalkyl dipeptides with atrial natriuretic factor potentiating and antihypertensive activity” (J Med Chem, 1989).

Test [1] deals with T1, Natriuretic peptides A (Rattus norvegicus) (UniProt P01161).
T1 sequence (whole entry): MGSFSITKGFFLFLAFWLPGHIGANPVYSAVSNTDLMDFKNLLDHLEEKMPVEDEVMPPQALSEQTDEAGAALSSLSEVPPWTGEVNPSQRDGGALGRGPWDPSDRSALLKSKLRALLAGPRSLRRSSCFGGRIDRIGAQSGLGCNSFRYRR
Briefly: Compound was administered subcutaneously to spontaneously hypertensive rats (SHR) and evaluated for the ability to potentiate atrial natriuretic factor (ANF). Put shortly: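 Conscious SHR given 30 mg/kg s.c. 30 min before an i.v. challenge of 30 μg/kg ANF 103–125; mean arterial pressure followed, with vehicle-treated controls. Value is the maximum increase in hypotensive response to ANF over the control group.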

The target of test [2] is T2, Angiotensin-converting enzyme (Rattus norvegicus, UniProt P47820).
T2 sequence (P47820 whole entry): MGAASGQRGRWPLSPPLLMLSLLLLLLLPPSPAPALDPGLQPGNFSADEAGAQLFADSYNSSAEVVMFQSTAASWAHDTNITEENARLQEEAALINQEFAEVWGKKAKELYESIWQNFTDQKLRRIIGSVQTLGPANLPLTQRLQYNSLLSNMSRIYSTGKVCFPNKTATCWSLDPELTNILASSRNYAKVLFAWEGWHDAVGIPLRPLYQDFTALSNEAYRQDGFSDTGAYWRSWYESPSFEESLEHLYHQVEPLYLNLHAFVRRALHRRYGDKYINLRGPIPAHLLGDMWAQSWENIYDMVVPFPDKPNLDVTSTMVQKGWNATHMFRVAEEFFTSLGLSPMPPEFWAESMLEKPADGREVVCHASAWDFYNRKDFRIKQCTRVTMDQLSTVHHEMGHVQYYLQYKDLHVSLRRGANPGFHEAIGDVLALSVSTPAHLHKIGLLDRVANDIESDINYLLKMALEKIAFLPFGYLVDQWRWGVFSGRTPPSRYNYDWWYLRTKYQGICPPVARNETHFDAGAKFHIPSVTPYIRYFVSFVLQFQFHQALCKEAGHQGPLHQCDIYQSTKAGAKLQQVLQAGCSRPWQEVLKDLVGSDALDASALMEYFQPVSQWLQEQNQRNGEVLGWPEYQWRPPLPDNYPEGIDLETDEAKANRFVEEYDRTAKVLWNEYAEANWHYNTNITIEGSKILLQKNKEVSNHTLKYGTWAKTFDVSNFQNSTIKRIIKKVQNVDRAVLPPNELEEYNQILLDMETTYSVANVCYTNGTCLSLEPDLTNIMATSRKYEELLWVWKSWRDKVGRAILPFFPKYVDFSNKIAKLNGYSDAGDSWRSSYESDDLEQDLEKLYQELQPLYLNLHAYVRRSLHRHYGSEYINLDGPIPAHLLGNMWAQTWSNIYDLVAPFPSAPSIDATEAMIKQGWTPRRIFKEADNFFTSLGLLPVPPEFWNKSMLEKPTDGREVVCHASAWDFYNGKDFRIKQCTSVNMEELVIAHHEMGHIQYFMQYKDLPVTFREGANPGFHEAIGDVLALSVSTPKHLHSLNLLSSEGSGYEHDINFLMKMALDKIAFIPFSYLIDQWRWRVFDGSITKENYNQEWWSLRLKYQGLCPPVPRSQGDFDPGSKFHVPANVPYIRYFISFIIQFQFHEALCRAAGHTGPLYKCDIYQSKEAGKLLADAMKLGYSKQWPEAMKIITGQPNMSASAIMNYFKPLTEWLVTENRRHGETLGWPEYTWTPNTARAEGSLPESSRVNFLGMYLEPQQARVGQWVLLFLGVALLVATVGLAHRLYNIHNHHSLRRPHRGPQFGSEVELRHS
The test can be described thus: Compound was evaluated for the ability to inhibit Angiotensin I converting enzyme in rat.

For a further test, the target named is T3, Neprilysin (Oryctolagus cuniculus, UniProt P08049).
T3 sequence (P08049 whole entry): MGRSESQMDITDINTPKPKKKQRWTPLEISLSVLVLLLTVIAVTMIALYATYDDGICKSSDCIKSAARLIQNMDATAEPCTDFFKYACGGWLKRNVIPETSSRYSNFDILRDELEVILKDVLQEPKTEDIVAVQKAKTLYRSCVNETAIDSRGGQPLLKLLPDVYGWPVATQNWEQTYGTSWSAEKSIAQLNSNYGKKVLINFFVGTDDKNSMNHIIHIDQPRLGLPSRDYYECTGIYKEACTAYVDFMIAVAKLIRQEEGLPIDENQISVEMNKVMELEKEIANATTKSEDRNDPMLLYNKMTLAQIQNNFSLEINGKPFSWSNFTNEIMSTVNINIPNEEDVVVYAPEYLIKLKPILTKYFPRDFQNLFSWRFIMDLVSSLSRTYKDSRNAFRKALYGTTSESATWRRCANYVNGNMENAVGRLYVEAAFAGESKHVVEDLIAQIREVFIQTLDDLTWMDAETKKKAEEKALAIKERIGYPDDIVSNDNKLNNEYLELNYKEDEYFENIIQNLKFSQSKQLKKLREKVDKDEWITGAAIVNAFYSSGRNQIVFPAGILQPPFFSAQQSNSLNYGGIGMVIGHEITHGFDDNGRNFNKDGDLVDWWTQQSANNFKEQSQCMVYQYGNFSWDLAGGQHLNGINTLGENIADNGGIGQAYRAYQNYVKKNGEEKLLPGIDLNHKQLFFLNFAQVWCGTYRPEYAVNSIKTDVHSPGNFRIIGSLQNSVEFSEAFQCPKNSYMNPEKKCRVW
The test can be described thus: Compound was evaluated for the ability to inhibit neutral endopeptidase purified from rabbit kidney. Put shortly:
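Enzyme: purified rabbit kidney neutral endopeptidase (NEP).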

Test [3] deals with T1, Natriuretic peptides A (Rattus norvegicus). As to conditions: Cardiac atrium.

Calls of active or inactive are those of the source. No cut-off for these calls is given here. A value given as a limit tells only on which side of the number the result lay.

As for `O=C(O)[C@H](CCc1ccccc1)N[C@@H](Cc1ccccc1)C(=O)NC[C@H](O)C(=O)O` (stereo in doubt; 6d) [listing 1 of 2 here], the Delta blood pressure in test [1] worked out at 25 mmHg.
The IC50 is the concentration that gives 50% inhibition. High values mean lower potency, low ones higher potency. With `O=C(O)CCNC(=O)[C@H](Cc1ccccc1)N[C@@H](Cc1ccccc1)C(=O)O`, the IC50 in test [2] was over 1000 nM; on Neprilysin it was 20 nM. In addition, in test [1], the Delta blood pressure is 20 mmHg.
`O=C(O)[C@H](Cc1ccccc1)N[C@@H](Cc1ccccc1)C(=O)NC[C@H](O)C(=O)O`: the IC50 in test [2] was over 1000 nM; against Neprilysin it was 11 nM. In test [1], the Delta blood pressure came out at 17 mmHg.
In the same order, the values of `O=C(O)CCNC(=O)[C@H](Cc1ccccc1)N[C@@H](CCc1ccccc1)C(=O)O` are over 1000 nM, 16 nM and 17 mmHg.
On to `O=C(O)[C@H](O)CNC(=O)[C@H](Cc1ccccc1)N[C@@H](CCc1ccccc1)C(=O)O`, for which the IC50 in test [2] was found to be 640 nM; against Neprilysin it was 21 nM. Also, the Delta blood pressure in test [1] stood at 28 mmHg.
`O=C(O)[C@H](CCc1ccccc1)N[C@@H](Cc1ccccc1)C(=O)NC[C@H](O)C(=O)O` (stereo in doubt; 6d) [listing 2 of 2 here]: the IC50 in test [2] is over 1000 nM; against Neprilysin it was 11 nM.
For `O=C(O)[C@H](CCc1ccccc1)N[C@@H](Cc1ccccc1)C(=O)NC[C@H](O)C(=O)O` (stereo in doubt; 6e) [listing 1 of 2 here], in test [1], the Delta blood pressure is 35 mmHg.
Regarding `O=C(O)[C@H](CCc1ccccc1)N[C@@H](Cc1ccccc1)C(=O)NC[C@H](O)C(=O)O` (stereo in doubt; 6e) [listing 2 of 2 here], the values for the IC50 (in test [2]; against Neprilysin) were over 1000 nM and 15 nM, respectively.
On to `O=C(O)[C@H](CO)NC(=O)[C@H](Cc1ccccc1)N[C@@H](CCc1ccccc1)C(=O)O`, for which the results for the IC50 (in test [2]; on Neprilysin) were 320 nM and 393 nM, respectively. Moreover, the Delta blood pressure entry in test [3] was “inactive”.
